Data: ChEMBL document CHEMBL3352086, “Structure-based design and development of functionalized Mercaptoguanine derivatives as inhibitors of the folate biosynthesis pathway enzyme 6-hydroxymethyl-7,8-dihydropterin pyrophosphokinase from Staphylococcus aureus” (J Med Chem, 2014)
Active and inactive are the calls of the source. No cut-off for these calls is given here.

What was measured:
[1] = target: T1, 2-amino-4-hydroxy-6-hydroxymethyldihydropteridin e pyrophosphokinase (Staphylococcus aureus, UniProt X5EH84); assay: Binding affinity to Staphylococcus aureus recombinant HPPK by surface plasmon resonance analysis
T1 sequence (X5EH84 whole entry): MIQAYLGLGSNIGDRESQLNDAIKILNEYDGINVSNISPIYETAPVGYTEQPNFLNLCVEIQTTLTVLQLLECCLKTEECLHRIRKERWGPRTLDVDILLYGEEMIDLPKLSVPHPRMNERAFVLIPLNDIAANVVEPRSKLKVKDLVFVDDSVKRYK
Method in brief: (§1)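 Ni/NHS-EDC capture-coupled on an NTA chip (SaHPPK loaded at 225 μg mL⁻¹, ~5400 RU; EcDHPS at 80 μg mL⁻¹, ~7200 RU), with a USP7 control surface. Analytes were 3-fold serially diluted, with 30 s contact at 60 μL min⁻¹ and 60 s dissociation, in duplicate or more. Responses were double-referenced and equilibrium responses fit to a 1:1 steady-state model.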

Dihydropteroate synthase = target: T2, Dihydropteroate synthase (Bacteria, UniProt P0AC13); assay: Binding affinity to Escherichia coli DHPS by surface plasmon resonance analysis; method in brief: as §1
T2 sequence (P0AC13 whole entry): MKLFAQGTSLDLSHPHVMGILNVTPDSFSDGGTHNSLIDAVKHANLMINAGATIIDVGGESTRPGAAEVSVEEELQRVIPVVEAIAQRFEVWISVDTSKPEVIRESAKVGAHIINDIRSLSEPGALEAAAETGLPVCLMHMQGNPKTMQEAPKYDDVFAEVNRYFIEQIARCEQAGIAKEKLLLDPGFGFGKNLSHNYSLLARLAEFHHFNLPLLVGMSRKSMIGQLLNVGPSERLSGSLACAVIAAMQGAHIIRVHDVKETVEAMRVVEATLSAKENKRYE

[2] = target: T1, 2-amino-4-hydroxy-6-hydroxymethyldihydropteridin e pyrophosphokinase; assay: Binding affinity to Staphylococcus aureus recombinant HPPK by surface plasmon resonance analysis in presence of ATP; method in brief: as §1
[3] = target: T3, 2-amino-4-hydroxy-6-hydroxymethyldihydropteridin e pyrophosphokinase (Staphylococcus aureus) (UniProt X5EH84); assay: Binding affinity to Staphylococcus aureus HPPK in presence of ATP by NMR spectroscopy
T3 sequence (whole entry): T1 sequence (X5EH84 whole entry)

[4] = target: T3, 2-amino-4-hydroxy-6-hydroxymethyldihydropteridin e pyrophosphokinase (Staphylococcus aureus); assay: Binding affinity to Staphylococcus aureus HPPK in presence of AMPCPP by NMR spectroscopy
Method in brief: (§2)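 ¹⁵N-labelled SaHPPK was expressed in E. coli BL21(DE3) in minimal medium with ¹⁵N ammonium chloride. 2D ¹⁵N HSQC spectra used ~120 μM SaHPPK in 50 mM HEPES pH 8 with 10 mM Mg²⁺ and saturating AMPCPP. Ligand was titrated to saturation from a 50 mM DMSO-d₆ stock, and binding was tracked by backbone amide chemical shift perturbations.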

[5] = target: T3, 2-amino-4-hydroxy-6-hydroxymethyldihydropteridin e pyrophosphokinase (Staphylococcus aureus); assay: Binding affinity to Staphylococcus aureus HPPK in presence of AMPCPP by 2D 15N HSQC NMR spectroscopy; method in brief: as §2
[6] = target: T3, 2-amino-4-hydroxy-6-hydroxymethyldihydropteridin e pyrophosphokinase (Staphylococcus aureus); assay: Binding affinity to Staphylococcus aureus HPPK in absence of ATP by NMR spectroscopy
[7] = target: T1, 2-amino-4-hydroxy-6-hydroxymethyldihydropteridin e pyrophosphokinase; assay: Inhibition of Staphylococcus aureus HPPK after 20 mins by luciferase reporter gene assay
Method in brief: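 Kinase-Glo ATP-depletion assay: HPPK 0.4 ng μL⁻¹ with 0.3 μM pterin and 0.2 μM ATP in 100 mM Tris-HCl pH 8.5, 10 mM MgCl₂, 0.01% BSA, 0.01% Tween 20, 10 mM β-mercaptoethanol. Compound added from 50% DMSO solution; 20 min at room temperature, then stopped with Kinase-Glo reagent and luminescence read 10 min later. Triplicates; IC50 from sigmoidal dose–response fit.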

[8] = target: T1, 2-amino-4-hydroxy-6-hydroxymethyldihydropteridin e pyrophosphokinase; assay: Binding affinity to Staphylococcus aureus HPPK by isothermal calorimetry

Q: For `Nc1nc2[nH]c(SCc3ccccc3)nc2c(=O)[nH]1`, which Kd [1] is on record?
A: 13.5 µM

Q: And the Kd (Dihydropteroate synthase)?
A: 43.9 µM

Q: What about the Kd [2] of the same compound?
A: 1.79 µM

Q: With `Nc1nc2nc(SCC(=O)c3ccccc3)[nH]c2c(=O)[nH]1` as the compound, how does the Kd [1] read?
A: 10.3 µM

Q: What about the Kd (Dihydropteroate synthase) of the same compound?
A: 3.9 µM

Q: And the Kd [2]?
A: 1.4 µM

Q: What does the source list for `CC(Sc1nc2nc(N)[nH]c(=O)c2[nH]1)C(=O)c1ccccc1` (stereo not drawn)?
A: Kd [1]: 7.5 µM; Kd (Dihydropteroate synthase): 8.2 µM; Kd [2]: 1.8 µM

Q: What does the source list for `COc1ccc(CCSc2nc3c(=O)[nH]c(N)nc3[nH]2)cc1`?
A: Kd [1]: 73.5 µM; Kd (Dihydropteroate synthase): 14.2 µM; Kd [2]: 7.8 µM

Q: How did the Kd [1] turn out when `COc1ccc(C(=O)CSc2nc3nc(N)[nH]c(=O)c3[nH]2)cc1` was run?
A: 76.6 µM

Q: And the Activity [3]?
A: Active

Q: And the Activity [4]?
A: Active

Q: And the Activity [5]?
A: Active

Q: What about the Kd (Dihydropteroate synthase) of the same compound?
A: 3.9 µM

Q: And the Activity [6]?
A: inactive

Q: And the Kd [2]?
A: 1.09 µM

Q: How did the Kd [1] turn out when `COc1ccccc1C(=O)CSc1nc2nc(N)[nH]c(=O)c2[nH]1` was run?
A: 21.7 µM

Q: And the Kd (Dihydropteroate synthase)?
A: 1.6 µM

Q: What about the Kd [2] of the same compound?
A: 2.8 µM

Q: `Nc1nc2[nH]c(SCc3ccccc3C(F)(F)F)nc2c(=O)[nH]1` was tested. Which Kd [1] did it give?
A: 7.26 µM

Q: And the Kd (Dihydropteroate synthase)?
A: 9.74 µM

Q: What about the Kd [2] of the same compound?
A: 2.81 µM

Q: What does the source list for `Nc1nc2[nH]c(SCC(=O)c3ccc(-c4ccccc4)cc3)nc2c(=O)[nH]1`?
A: Kd [1]: 21.5 µM; Kd (Dihydropteroate synthase): 8.4 µM; Kd [2]: 0.81 µM

Q: With `Nc1nc2[nH]c(SCc3ccccc3F)nc2c(=O)[nH]1` as the compound, how does the Kd [1] read?
A: 4.3 µM

Q: And the IC50 [7]?
A: 24.9 µM

Q: What about the Kd (Dihydropteroate synthase) of the same compound?
A: 8.5 µM

Q: And the Kd [2]?
A: 0.45 µM

Q: How did the Kd [1] turn out when `N#Cc1ccc(CSc2nc3nc(N)[nH]c(=O)c3[nH]2)cc1` was run?
A: 11.1 µM

Q: And the Kd (Dihydropteroate synthase)?
A: 12.3 µM

Q: And the Kd [2]?
A: 0.66 µM

Q: `CC(=O)CSc1nc2c(=O)[nH]c(N)nc2[nH]1` was tested. Which Kd [1] did it give?
A: 42.7 µM

Q: What about the Kd (Dihydropteroate synthase) of the same compound?
A: 7.8 µM

Q: And the Kd [2]?
A: 1.85 µM

Q: What does the source list for `Nc1nc2[nH]c(S)nc2c(=O)[nH]1`?
A: Kd [1]: 10.8 µM; IC50 [7]: 41 µM; Kd [8]: 11 µM; Kd (Dihydropteroate synthase): 76.2 µM; Kd [2]: 12.6 µM
